Laboratory results: ChEMBL document CHEMBL1671691 (Antimicrob Agents Chemother, 2010)

Columns and labels:
Influenza A virus [1] = assay: Antiviral activity against adamantane-resistant zanamivir-,oseltamivir-susceptible Influenza A virus (A/Florida/01/2009(H3N2)) harboring M2 S31N mutant infected in MDCK cells assessed as inhibition of viral replication after 3 days by microscopic analysis using crystal violet stain; type: functional, organism-based
How it was run: (§1)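 Confluent MDCK-ATCC monolayers infected with virus diluted to give 15–45 plaques/well. Adsorption 1 h at 37°C without drug, then washed. Overlaid with 0.8% agarose in MEM containing drug plus TPCK-trypsin: 3 μg/ml for seasonal viruses, 2 μg/ml for 2009 A(H1N1). Incubated 3 days at 37°C, 5% CO2. Ethanol-fixed, crystal violet-stained, plaques counted. EC50 by curve fit; duplicates on three occasions, mean ± SD.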

Influenza A virus [2] = assay: Antiviral activity against oseltamivir-susceptible zanamivir-, adamantane-resistant Influenza A virus (A/Texas/12/2007 (clone)(H3N2)) harboring neuraminidase E119I mutant and harboring M2 S31N mutant infected in MDCK cells assessed as inhibition of viral replication after 3 days by microscopic analysis using crystal violet stain; type: functional, organism-based, Influenza A virus (A/Texas/12/2007(H3N2))
Influenza A virus [3] = assay: Antiviral activity against adamantane-, zanamivir-susceptible oseltamivir-resistant Influenza A virus (A/Georgia/20/2006(H1N1)) harboring neuraminidase H274Y mutant infected in MDCK cells assessed as inhibition of viral replication after 3 days by microscopic analysis using crystal violet stain; type: functional, organism-based; how it was run: as §1
Influenza B virus [4] = assay: microbe, parasite or virus in culture; conditions: B/Memphis/20/96, MDCK, 72 h
Influenza A virus [5] = assay: Antiviral activity against adamantane-resistant zanamivir-,oseltamivir-susceptible Influenza A virus (A/Washington/01/2007(H3N2)) harboring M2 S31N mutant infected in MDCK cells assessed as inhibition of viral replication after 3 days by microscopic analysis using crystal violet stain; type: functional, organism-based; how it was run: as §1
Influenza B virus [6] = assay: Antiviral activity against oseltamivir-susceptible zanamivir-, adamantane-resistant Influenza B virus B/Memphis/20/1996 harboring neuraminidase R152K mutant infected in MDCK cells assessed as inhibition of viral replication after 3 days by microscopic analysis using crystal violet stain; type: functional, cell-based, B/Memphis/20/96

Q: How did the EC50 (Influenza A virus [1]) turn out when `NC(=O)c1ncn([C@@H]2O[C@H](CO)[C@@H](O)[C@H]2O)n1` [RIBAVIRIN] was run?
A: 20.9 µM

Q: What about the EC50 (Influenza A virus [2]) of the same molecule?
A: 46.7 µM

Q: What about the EC50 (Influenza A virus [3]) of the same molecule?
A: 19.7 µM

Q: And the EC50 (Influenza B virus [4])?
A: 13.9 µM

Q: What about the EC50 (Influenza A virus [5]) of the same molecule?
A: 35.6 µM

Q: And the EC50 (Influenza B virus [6])?
A: 25 µM
